Laboratory results published in ChEMBL document CHEMBL1124349, “Novel benzodiazepine receptor partial agonists: oxadiazolylimidazobenzodiazepines” (J Med Chem, 1989).

Legend:
[1] = target: GABA-A receptor; anion channel; assay: Inhibition of radiolabeled antagonist [3H]-Ro- 15-1788 binding to benzodiazepine receptor from rat cortical membranes; format: cell membranes, Membrane
Method in brief: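 Rat (Sprague–Dawley, 250-300 g) cortical membranes, water-washed and frozen at -20 °C ≥18 h, then washed repeatedly in Krebs/HEPES pH 7.4. Nonspecific binding with 3 μM clonazepam. Filtration, scintillation counting.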

[2] = target: GABA-A receptor; anion channel (Rattus norvegicus) (UniProt O09028+P15431+P18506+P18508+P19969+P20236+P23574+P23576+P28471+P28473+P30191+P62813+P63079+P63138+Q91ZM7+Q9ES14); assay: Ratio of binding affinity to the GABA-A receptor in the presence and absence of GABA; format: protein-complex assay
Method in brief: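 [3H]-Ro 15-1788 displacement in washed rat cortical membranes (Krebs/HEPES pH 7.4, nipecotic acid 10^-4 M, 30 °C, 60 min) run with and without GABA at 0.3 mM. Nonspecific binding was defined by 3 μM clonazepam, and read-out was filtration with scintillation counting. The value is the ratio of the affinities obtained with GABA and without it.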

Row | SMILES | IC50 [1] | GABA shift [2]
1 | CCc1noc(-c2ncn3c2CN=C(c2ccccc2)c2cc(Cl)ccc2-3)n1 | 160 nM | 2
2 | CCCc1nc(-c2ncn3c2CN=C(c2ccccc2)c2cc(Cl)ccc2-3)no1 | 45 nM | 2.22
3 | CCc1nc(-c2ncn3c2CN(C)C(=O)c2c(F)cccc2-3)no1 | 15 nM | 1.44
4 | CCc1nc(-c2ncn3c2CN=C(c2ccccc2)c2c(F)cccc2-3)no1 | 7.5 nM | 1.82
5 | Cc1noc(-c2ncn3c2CN=C(c2ccccc2Cl)c2cc(Cl)ccc2-3)n1 | 110 nM | 2.28
6 | Cc1noc(-c2ncn3c2CN=C(c2ccccc2)c2cc(Cl)ccc2-3)n1 | 180 nM | 1.84
7 | CC(C)c1noc(-c2ncn3c2CN=C(c2ccccc2)c2c(F)cccc2-3)n1 | 1.4 nM | 2.03
8 | CCCc1noc(-c2ncn3c2CN(C)C(=O)c2cc(F)ccc2-3)n1 | 42 nM | 2
9 | CC(C)c1noc(-c2ncn3c2CN(C)C(=O)c2c(F)cccc2-3)n1 | 67 nM | 2.31
10 | CCCc1noc(-c2ncn3c2CN(C)C(=O)c2c(F)cccc2-3)n1 | 24 nM | 1.94
11 | CC(C)c1noc(-c2ncn3c2CN=C(c2ccccc2)c2c(Cl)cccc2-3)n1 | 7.2 nM | 1.91
12 | CCCc1nc(-c2ncn3c2CN(C)C(=O)c2cc(F)ccc2-3)no1 | 27 nM | 1.96
13 | CCc1nc(-c2ncn3c2CN(C)C(=O)c2ccccc2-3)no1 | 22 nM | 1.8
14 | CC(C)c1nc(-c2ncn3c2CN=C(c2ccccc2)c2c(F)cccc2-3)no1 | 6.1 nM | 2.08
15 | Cc1nc(-c2ncn3c2CN=C(c2ccccc2)c2cc(Cl)ccc2-3)no1 | 71 nM | 1.17
16 | CC(C)c1nc(-c2ncn3c2CN=C(c2ccccc2)c2cc(Cl)ccc2-3)no1 | 53 nM | 2.89
17 | CCCc1nc(-c2ncn3c2CN(C)C(=O)c2ccccc2-3)no1 | 34 nM | 2
18 | CCc1noc(-c2ncn3c2CN(C)C(=O)c2c(Cl)cccc2-3)n1 | 9.7 nM | 1.43
19 | CC(C)c1nc(-c2ncn3c2CN(C)C(=O)c2c(F)cccc2-3)no1 | 19 nM | 1.97
20 | Cc1nc(-c2ncn3c2CN=C(c2ccccc2)c2c(Cl)cccc2-3)no1 | 1.3 nM | 1.44
21 | Cc1noc(-c2ncn3c2CN=C(c2ccccc2)c2c(Cl)cccc2-3)n1 | 3.4 nM | 1.67
22 | CCc1noc(-c2ncn3c2CN(C)C(=O)c2cc(F)ccc2-3)n1 | 105 nM | 2.34

Row | SMILES | IC50 [1] | GABA shift [2]
23 | CCc1nc(-c2ncn3c2CN(C)C(=O)c2c(Cl)cccc2-3)no1 | 6.4 nM | 1.12
24 | CC(C)c1nc(-c2ncn3c2CN(C)C(=O)c2ccccc2-3)no1 | 53 nM | 2.4
25 | CCc1nc(-c2ncn3c2CN=C(c2ccccc2)c2c(Cl)cccc2-3)no1 | 2.8 nM | 1.65
26 | Cc1nc(-c2ncn3c2CN(C)C(=O)c2c(F)cccc2-3)no1 | 11 nM | 1.65
27 | CC(C)c1noc(-c2ncn3c2CN(C)C(=O)c2ccccc2-3)n1 | 105 nM | 2.19
28 | CC(C)c1noc(-c2ncn3c2CN=C(c2ccccc2)c2ccccc2-3)n1 | 52 nM | 1.7
29 | CCc1nc(-c2ncn3c2CN=C(c2ccccc2)c2cc(Cl)ccc2-3)no1 | 44 nM | 2.43
30 | CC(C)c1nc(-c2ncn3c2CN=C(c2ccccc2Cl)c2cc(Cl)ccc2-3)no1 | 12 nM | 2.79
31 | CCCc1nc(-c2ncn3c2CN=C(c2ccccc2Cl)c2cc(Cl)ccc2-3)no1 | 8.2 nM | 1.81
32 | CC(C)c1noc(-c2ncn3c2CN(C)C(=O)c2cc(F)ccc2-3)n1 | 100 nM | 1.86
33 | CC(C)c1noc(-c2ncn3c2CN(C)C(=O)c2c(Cl)cccc2-3)n1 | 14 nM | 1.86
34 | CCc1noc(-c2ncn3c2CN=C(c2ccccc2)c2c(Cl)cccc2-3)n1 | 4.1 nM | 2.21
35 | CCCc1nc(-c2ncn3c2CN=C(c2ccccc2)c2c(F)cccc2-3)no1 | 5.3 nM | 2.06
36 | Cc1noc(-c2ncn3c2CN(C)C(=O)c2c(Cl)cccc2-3)n1 | 8.1 nM | 1.51
37 | Cc1noc(-c2ncn3c2CN(C)C(=O)c2cc(F)ccc2-3)n1 | 50 nM | 1.47
38 | CC(C)c1noc(-c2ncn3c2CN=C(c2ccccc2Cl)c2ccccc2-3)n1 | 31 nM | 1.83
39 | Cc1nc(-c2ncn3c2CN=C(c2ccccc2Cl)c2ccccc2-3)no1 | 6.7 nM | 1.35
40 | CCCc1nc(-c2ncn3c2CN=C(c2ccccc2Cl)c2ccccc2-3)no1 | 12 nM | 1.68
41 | CC(C)c1nc(-c2ncn3c2CN=C(c2ccccc2)c2c(Cl)cccc2-3)no1 | 6.9 nM | 1.82
42 | CC(C)c1nc(-c2ncn3c2CN=C(c2ccccc2Cl)c2ccccc2-3)no1 | 14 nM | 1.64
43 | CCc1noc(-c2ncn3c2CN=C(c2ccccc2Cl)c2cc(Cl)ccc2-3)n1 | 25 nM | 2.11
44 | Cc1noc(-c2ncn3c2CN=C(c2ccccc2)c2c(F)cccc2-3)n1 | 8.3 nM | 1.84

Row | SMILES | IC50 [1] | GABA shift [2]
45 | CCCc1noc(-c2ncn3c2CN=C(c2ccccc2)c2ccccc2-3)n1 | 43 nM | 1.8
46 | CCCc1nc(-c2ncn3c2CN=C(c2ccccc2)c2c(Cl)cccc2-3)no1 | 3.9 nM | 1.7
47 | CC(C)c1nc(-c2ncn3c2CN(C)C(=O)c2c(Cl)cccc2-3)no1 | 3.6 nM | 2.37
48 | CCc1noc(-c2ncn3c2CN=C(c2ccccc2)c2ccccc2-3)n1 | 19 nM | 1.2
49 | O=C(OCC1CC1)c1ncn2c1C1CCN1C(=O)c1c(Cl)cccc1-2 (stereo not given) | 4.2 nM | 1.7
50 | CCCc1noc(-c2ncn3c2CN(C)C(=O)c2c(Cl)cccc2-3)n1 | 6 nM | 1.53
51 | Cc1nc(-c2ncn3c2CN(C)C(=O)c2c(Cl)cccc2-3)no1 | 3.4 nM | 1.18
52 | CCc1noc(-c2ncn3c2CN(C)C(=O)c2cc(Cl)ccc2-3)n1 | 600 nM | 0.91
53 | CCc1noc(-c2ncn3c2CN(C)C(=O)c2ccccc2-3)n1 | 51 nM | 1.79
54 | CCc1noc(-c2ncn3c2CN(C)C(=O)c2c(F)cccc2-3)n1 | 42 nM | 2.4
55 | CCCc1noc(-c2ncn3c2CN=C(c2ccccc2)c2c(Cl)cccc2-3)n1 | 5.2 nM | 1.85
56 | CC(C)c1noc(-c2ncn3c2CN=C(c2ccccc2Cl)c2cc(Cl)ccc2-3)n1 | 45 nM | 1.81
57 | Cc1noc(-c2ncn3c2CN(C)C(=O)c2c(F)cccc2-3)n1 | 22 nM | 1.85
58 | Cc1nc(-c2ncn3c2CN=C(c2ccccc2Cl)c2cc(Cl)ccc2-3)no1 | 20 nM | 1.83
59 | Cc1noc(-c2ncn3c2CN=C(c2ccccc2Cl)c2ccccc2-3)n1 | 31 nM | 1.29
60 | Cc1noc(-c2ncn3c2CN(C)C(=O)c2ccccc2-3)n1 | 67 nM | 1.5
61 | CCc1nc(-c2ncn3c2CN=C(c2ccccc2)c2ccccc2-3)no1 | 16 nM | 2.11
62 | CCc1nc(-c2ncn3c2CN=C(c2ccccc2Cl)c2cc(Cl)ccc2-3)no1 | 9.4 nM | 1.86
63 | Cc1nc(-c2ncn3c2CN(C)C(=O)c2cc(F)ccc2-3)no1 | 21 nM | 1.53
64 | CC(C)c1nc(-c2ncn3c2CN(C)C(=O)c2cc(F)ccc2-3)no1 | 43 nM | 2.76
65 | CCCc1noc(-c2ncn3c2CN=C(c2ccccc2)c2cc(Cl)ccc2-3)n1 | 120 nM | 2.57
